Experimental data published in ChEMBL document CHEMBL4196160, “Structure-Guided Design and Procognitive Assessment of a Potent and Selective Phosphodiesterase 2A Inhibitor” (ACS Med Chem Lett, 2018).
The source made the active and inactive calls. The rule behind the calls is not given here.

Legend:
[1] = Inhibition of rhesus monkey brain PDE2A3 expressed in human AD293 cells using FAM-labeled cAMP/cGMP as substrate incubated for 60 mins measured after 1 hr by IMAP based fluorescence polarization assay
[2] = Lipophilicity, log D of the compound by HPLC method; assay type: physicochemical
[3] = Selectivity ratio of IC50 for human GST-tagged PDE1A expressed in insect cells to IC50 for rhesus monkey brain PDE2A3 expressed in human AD293 cells
[4] = Selectivity ratio of IC50 for human GST-tagged PDE2A1 expressed in insect cells to IC50 for rhesus monkey brain PDE2A3 expressed in human AD293 cells
[5] = Selectivity ratio of IC50 for human GST-tagged PDE3A expressed in insect cells to IC50 for rhesus monkey brain PDE2A3 expressed in human AD293 cells
[6] = Selectivity ratio of IC50 for human GST-tagged PDE4A1A expressed in insect cells to IC50 for rhesus monkey brain PDE2A3 expressed in human AD293 cells
[7] = Selectivity ratio of IC50 for human GST-tagged PDE5A1 expressed in insect cells to IC50 for rhesus monkey brain PDE2A3 expressed in human AD293 cells
[8] = Selectivity ratio of IC50 for human GST-tagged PDE6C expressed in insect cells to IC50 for rhesus monkey brain PDE2A3 expressed in human AD293 cells
[9] = Selectivity ratio of IC50 for human GST-tagged PDE7A expressed in insect cells to IC50 for rhesus monkey brain PDE2A3 expressed in human AD293 cells
[10] = Selectivity ratio of IC50 for human GST-tagged PDE8A1 expressed in insect cells to IC50 for rhesus monkey brain PDE2A3 expressed in human AD293 cells
[11] = Selectivity ratio of IC50 for human GST-tagged PDE9A2 expressed in insect cells to IC50 for rhesus monkey brain PDE2A3 expressed in human AD293 cells
[12] = Selectivity ratio of IC50 for human GST-tagged PDE10A2 expressed in insect cells to IC50 for rhesus monkey brain PDE2A3 expressed in human AD293 cells
[13] = Selectivity ratio of IC50 for human GST-tagged PDE11A4 expressed in insect cells to IC50 for rhesus monkey brain PDE2A3 expressed in human AD293 cells
P-gp [14] = assay: Substrate activity at human P-gp assessed as efflux ratio; assay type: ADME; conditions: not told
P-gp [15] = assay: Substrate activity at rat P-gp assessed as efflux ratio; assay type: ADME; conditions: not told
P-gp [16] = assay: Substrate activity at P-gp (unknown origin) assessed as apparent permeability; assay type: ADME; conditions: human, not told
[17] = Oral bioavailability in rat; assay type: ADME, organism-based; conditions: in vivo
[18] = Protein binding in rat plasma; assay type: ADME, cell-free; conditions: read-out: PPB (converted)
[19] = Volume of distribution at steady state in rat; assay type: ADME, organism-based; conditions: in vivo, read-out: Vdss
[20] = Intrinsic clearance in human liver microsomes; assay type: ADME, microsome; conditions: read-out: CLH
[21] = Clearance in rat; assay type: ADME, organism-based; conditions: in vivo
[22] = Half life in rat; assay type: ADME, organism-based; conditions: in vivo
[23] = Inhibition of CYP450 (unknown origin); assay type: ADME, Homo sapiens
Rattus norvegicus [24] = assay: Increase in cGMP levels in rat brain cytosolic fraction of cortical tissue at 3 to 30 mg/kg, po measured after 30 mins by ELISA; assay type: functional, organism-based
In short: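 Rats dosed orally at 3, 10 or 30 mg/kg; brain tissue harvested 30 min after dosing and frozen; cortical cGMP measured and compared with controls.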

Rattus norvegicus [25] = assay: Reversal of scopolamine-induced cognitive impairment in Wistar Hannover rat assessed as improvement in episodic memory at 0.1 to 1 mg/kg, po administered 30 mins prior to testing by novel object recognition test; assay type: functional, organism-based
In short: (§1)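 Rats given vehicle or scopolamine, then exposed to two identical objects; one hour later exposed to one familiar and one novel object. Recognition memory scored as time spent exploring the novel versus the familiar object. Donepezil served as positive control.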

[26] = Clearance in rhesus monkey; assay type: ADME, organism-based, Macaca mulatta; conditions: in vivo
[27] = Half life in rhesus monkey; assay type: ADME, organism-based, Macaca mulatta; conditions: in vivo
[28] = Volume of distribution at steady state in rhesus monkey; assay type: ADME, organism-based, Macaca mulatta; conditions: in vivo, read-out: Vdss
[29] = Oral bioavailability in rhesus monkey; assay type: ADME, organism-based, Macaca mulatta; conditions: in vivo
[30] = Protein binding in rhesus monkey plasma; assay type: ADME, cell-free, Macaca mulatta; conditions: read-out: PPB (converted)
Rhesus monkey [31] = assay: Reversal of scopolamine-induced cognitive impairment in rhesus monkey assessed increase in novel object retrieval administered orally 4 hrs prior to testing by novel object recognition test; assay type: functional, organism-based; conditions: Macaca mulatta
In short: (§2)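 Rhesus monkeys impaired with scopolamine performed an object retrieval task. A food item was placed deep inside a clear box whose single open side was out of direct view. Each attempt was scored correct if the food was retrieved without touching a closed side. Read-out was percentage correct versus scopolamine alone, with donepezil as positive control.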

Rhesus monkey [32] = assay: Reversal of scopolamine-induced cognitive impairment in rhesus monkey assessed increase in novel object retrieval at 1 mg/kg administered orally 4 hrs prior to testing by novel object recognition test; assay type: functional, organism-based; conditions: Macaca mulatta; in short: as §2
Rattus norvegicus [33] = assay: Reversal of scopolamine-induced cognitive impairment in Wistar Hannover rat assessed as improvement in episodic memory at 1.8 mg/kg, ip administered 30 mins prior to testing by novel object recognition test; assay type: functional, organism-based; in short: as §1
Rhesus monkey [34] = assay: Reversal of scopolamine-induced cognitive impairment in rhesus monkey assessed increase in novel object retrieval at 0.3 mg/kg by novel object recognition test; assay type: functional, organism-based; conditions: Macaca mulatta; in short: as §2

Structure (SMILES)	IC50 [1] [nM]	logD [2]	efflux ratio (P-gp [14])	efflux ratio (P-gp [15])	Ratio IC50 [3]	Ratio IC50 [4]	Ratio IC50 [5]	Ratio IC50 [6]	Ratio IC50 [7]	Ratio IC50 [8]	Ratio IC50 [9]	Ratio IC50 [10]	Ratio IC50 [11]	Ratio IC50 [12]	Ratio IC50 [13]	other results
C[C@@H](c1ccc(C(F)(F)F)cc1)n1nc(CO)c2c(=O)[nH]c(O)nc21	14	1.1	0.32	0.38	> 1000	> 1000	> 1000	> 1000	> 1000	> 1000	> 1000	> 1000	1190	> 1000	> 1000	Papp (P-gp [16]): 41 ×10⁻⁶ cm/s
Cc1nc2c(c(CO)nn2[C@H](c2ccc(C(F)(F)F)cc2)C(C)(C)C)c(=O)[nH]1	9															
Cc1nc2c(c(CO)nn2[C@@H](C)c2ccc(C(F)(F)F)cc2)c(=O)[nH]1	2	2.2 to 2.7	1	3	> 500	> 500	> 500	> 500	> 500	> 500	> 500	> 500	315	> 500	> 500	bioavailability [17]: 84%; fraction unbound [18]: 0.15; Vd [19]: 1.4 L/kg; CLint scaled [20]: < 6.2 mL/min/kg; clearance [21]: 5.6 mL/min/kg; half-life [22]: 2.9 h; Papp (P-gp [16]): 37 ×10⁻⁶ cm/s; IC50 [23]: > 50000 nM; Activity (Rattus norvegicus [24]): Active; Activity (Rattus norvegicus [25]): Active; clearance [26]: 2 mL/min/kg; half-life [27]: 5.2 h; Vd [28]: 0.88 L/kg; bioavailability [29]: 100%; fraction unbound [30]: 0.1; Activity (Rhesus monkey [31]): Dose-dependent effect; Activity (Rhesus monkey [32]): inactive
COc1ccc(Cc2nc3c(c(CO)nn3[C@@H](C)c3ccc(C(F)(F)F)cc3)c(=O)[nH]2)cc1OC	0.89		11	35												
COc1cc2c(cc1OC)C(=O)C(CC1CCN(Cc3ccccc3)CC1)C2 (stereo not given)																Activity (Rattus norvegicus [33]): Active; Activity (Rhesus monkey [34]): Active
C[C@@H](c1ccc(C(F)(F)F)cc1)n1nc(CC(F)(F)F)c2c(=O)[nH]c(O)nc21	0.96	1.8	4.8	19	> 12000	> 12000	> 12000	> 12000	> 12000	> 12000	> 12000	> 12000	> 12000	> 12000	> 12000	
Cc1nc2c(c(C)nn2[C@@H](C)c2ccc(C(F)(F)F)cc2)c(=O)[nH]1	23	2.7			0 to 100		0 to 100	101 to 500	101 to 500	> 500	> 500	> 500	4	101 to 500	101 to 500	

Further lines, with some results ahead:

IC50 [1] [nM]	logD [2]	efflux ratio (P-gp [14])	efflux ratio (P-gp [15])	Structure (SMILES)	Ratio IC50 [3]	Ratio IC50 [4]	Ratio IC50 [5]	Ratio IC50 [6]	Ratio IC50 [7]	Ratio IC50 [8]	Ratio IC50 [9]	Ratio IC50 [10]	Ratio IC50 [11]	Ratio IC50 [12]	Ratio IC50 [13]	other results
2				C[C@@H](c1ccc(C(F)(F)F)cc1)n1nc(CF)c2c(=O)[nH]c(O)nc21												
216				Cc1nc2c(c(CO)nn2[C@H](C)c2ccc(C(F)(F)F)cc2)c(=O)[nH]1												
1.3				Cc1nc2c(c(CO)nn2[C@@H](C)c2ccc(C(F)(F)F)c(F)c2)c(=O)[nH]1									950			
